From ChEMBL document CHEMBL4834399, “Pharmacokinetics of Eleven Kratom Alkaloids Following an Oral Dose of Either Traditional or Commercial Kratom Products in Rats” (J Nat Prod, 2021) come the findings set out here.

SMILES strings stand for the structures. Bounds are passed on as bounds.

The nature of series [1]: Tmax in Sprague-Dawley rat plasma at 0.13 mg/kg, po administered as LKT formulation measured for 24 hrs by UPLC-MS/MS analysis. Type of series: ADME, organism-based. The method, boiled down: (§1)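 Jugular-cannulated male SD rats (225 ± 25 g, n = 4) were fasted 12–16 h and given one oral gavage of LKT (366 mg/kg) or OPMS liquid (0.8 mL/kg) in water at 4 mL/kg, with dosing normalized to MTG human equivalent dose. Plasma was sampled from predose to 24 h and measured by UPLC–MS/MS (LLOQ 1 ng/mL). Cmax and Tmax were read from the observed data; Cmax/dose was also reported. Mean ± SEM.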

Series [2] can be described thus: Dose normalized AUC(0 to 24 hrs) in Sprague-Dawley rat plasma at 0.13 mg/kg, po administered as LKT formulation measured for 24 hrs by UPLC-MS/MS analysis. Type of series: ADME, organism-based. To be noted: in vivo.
Series [3] is described as follows: Tmax in Sprague-Dawley rat plasma at […], po administered as OPMS liquid formulation measured for 24 hrs by UPLC-MS/MS analysis. To be noted: dose 0.18 mg/kg. The class given is ADME, organism-based.
Series [4] is described as follows: Dose normalized Cmax in Sprague-Dawley rat plasma at 0.13 mg/kg, po administered as LKT formulation measured for 24 hrs by UPLC-MS/MS analysis. The class given is ADME, organism-based. To be noted: in vivo. In a few lines: as §1
Series [5] in a line: Stability of the compound in rat plasma assessed as drug recovery. The class given is ADME, cell-free.
Series [6] in a line: AUC(0 to 24 hrs) in Sprague-Dawley rat plasma at 0.13 mg/kg, po administered as LKT formulation measured for 24 hrs by UPLC-MS/MS analysis. The class given is ADME, organism-based. Set-up: route oral, time 24 hrs, dose 0.13 mg/kg.
Series [7] can be described thus: Dose normalized AUC(0-24 hrs) in po dosed rat plasma. Type of series: ADME, organism-based. To be noted: in vivo.
A short description of series [8]: Dose normalized AUC(0 to 24 hrs) in Sprague-Dawley rat plasma at […], po administered as OPMS liquid formulation measured for 24 hrs by UPLC-MS/MS analysis. Type of series: ADME, organism-based. To be noted: in vivo, dose 0.18 mg/kg.
Series [9] is described as follows: Dose normalized Cmax in Sprague-Dawley rat plasma at […], po administered as OPMS liquid formulation measured for 24 hrs by UPLC-MS/MS analysis. The class given is ADME, organism-based. To be noted: in vivo, dose 0.18 mg/kg.
A short description of series [10]: Dose normalized Cmax in po dosed rat plasma. Type of series: ADME, organism-based. To be noted: in vivo.
A short description of series [11]: Cmax in Sprague-Dawley rat plasma at […], po administered as OPMS liquid formulation measured for 24 hrs by UPLC-MS/MS analysis. The class given is ADME, organism-based. Also noted: route oral, time 24 hrs, dose 0.18 mg/kg.
The nature of series [12]: Stability of the compound in water-methanol mixture (1:1) assessed as drug recovery. The class given is physicochemical. To be noted: buffer.
Series [13] in a line: AUC(0 to 24 hrs) in Sprague-Dawley rat plasma at […], po administered as OPMS liquid formulation measured for 24 hrs by UPLC-MS/MS analysis. The class given is ADME, organism-based. Set-up: route oral, dose 0.18 mg/kg, time 24 hrs.

In the case of `CC[C@@H]1CN2CCc3c([nH]c4ccccc34)[C@@H]2C[C@@H]1/C(=C\OC)C(=O)OC` [CORYNANRHEIDINE], the Tmax (usually the time at which the peak concentration occurs) in [1] was 1 h. In addition, the AUC/dose in series [2] was 63.1 kg·ng·h/mL/mg; in [7] it was 138.8 kg·ng·h/mL/mg; in [8], 152.2 kg·ng·h/mL/mg. Further, in [3], the Tmax at 24 h stood at 3.1 h. The Cmax/dose in series [4] turned out to be 14 kg·ng/mL/mg; in series [9], 15.6 kg·ng/mL/mg; in series [10], 10.7 ng/mL. For the same compound, the figures for the Drug recovery in series [5] and in [12] were above 90% and above 80%, respectively. Further, the results for the AUC(0-t) at 24 h in series [6] and in series [13] were 8.2 ng·h/mL and 30.4 ng·h/mL, respectively. Further, the highest level in series [11] (Cmax at 24 h) was 3.1 ng/mL.
